Reference: publication PMC2861480 (Molecular bioSystems, 2009)

What was measured:
[1] = test system: β-catenin–TCF activity in 293T cells; experiment: In vitro β-catenin–TCF assay; format: cell-based; settings: 4 μM 3F8 added to the medium, 18 h
Method in brief: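 293T cells in 24-well plates were transfected with 200 ng superTOPflash reporter plasmid plus 20 ng Renilla luciferase (RLTK) control plasmid. Test compound was added 24 h after transfection and left for 18 h. Cell extracts were assayed sequentially for firefly and Renilla luciferase in a dual-luciferase system, and firefly readings were normalized to Renilla.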

GSK3β = GSK3β (Homo sapiens, UniProt P49841); experiment: Kinase profiling; format: biochemical, mammalian; settings: 5 μM 3F8 in 1% DMSO; panel of 22 kinases
GSK3β, sequence (P49841 whole entry): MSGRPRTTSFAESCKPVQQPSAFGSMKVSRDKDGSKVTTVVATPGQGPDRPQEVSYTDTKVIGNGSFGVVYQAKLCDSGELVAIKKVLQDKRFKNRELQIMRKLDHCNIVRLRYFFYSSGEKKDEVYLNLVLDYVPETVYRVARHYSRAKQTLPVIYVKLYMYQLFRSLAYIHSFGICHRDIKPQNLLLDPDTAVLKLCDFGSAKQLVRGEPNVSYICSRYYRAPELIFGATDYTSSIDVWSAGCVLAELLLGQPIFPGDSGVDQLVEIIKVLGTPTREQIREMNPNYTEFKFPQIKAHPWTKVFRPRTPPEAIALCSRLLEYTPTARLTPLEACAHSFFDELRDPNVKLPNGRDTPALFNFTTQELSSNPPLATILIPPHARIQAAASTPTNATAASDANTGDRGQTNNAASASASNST

zebrafish embryos = settings: for CE (effective concentration to cause no-eyes phenotype): zebrafish embryos

| inhibition of GSK3β activity (GSK3β) | Structure (SMILES) | luciferase read out increase (superTOPflash) [1] | no-eyes embryos that developed a forebrain and eyes after removal of compound (zebrafish embryos; 2 days of treatment, washed out, scored by 5 dpf) | concentration giving no-eyes phenotype in all embryos (zebrafish embryos; treated at the 2-cell stage) | concentration required for effect on brain development (zebrafish embryos; treated at the 2-somite stage (after gastrulation), no effect at highest dose) | concentration required for no-eyes phenotype (zebrafish embryos; treated at the shield stage) | CE (effective concentration to cause no-eyes phenotype) (zebrafish embryos) |
| --- | --- | --- | --- | --- | --- | --- | --- |
| 91% | CCc1nc2c(c3cc(OC)c(OC)cc13)C(=O)NC2=O [3F8, 5-ethyl-7,8-dimethoxy-1H-pyrrolo[3,4-c]-isoquinoline-1,3-(2H)-dione] | approximately 15 fold | 22% | 3.75 µM | > 75 µM | 11.25 µM | 7.5 µM |
| – | COC(=O)c1ccc[cH-]1.O=C1NC(=O)c2c1c1cccnc1c1[n-]c3c(Br)cc(O)cc3c21.[CH+]=O.[Ru] [GSK-3 inhibitor XV, reference compound] | – | – | – | – | – | 1 µM |
